From ChEMBL document CHEMBL4270548, “Discovery of a potent glucokinase activator with a favorable liver and pancreas distribution pattern for the treatment of type 2 diabetes mellitus” (Eur J Med Chem, 2018) come the findings set out here.

The structures appear in SMILES notation. The source made the active and inactive calls. The calls are words filed in the database; no cut-off is given here.

Data set [1] in a line: AUC (0 to 1.5 hrs) in C57BL/6J mouse pancreas at 10 mg/kg, po administered as single dose by LC/MS/MS analysis. Type of data set: ADME, organism-based. Also on record: dose 10 mg/kg, time < 1.5 hr, route oral. To be noted: in vivo.
A short description of data set [2]: Ratio of AUC (0 to 1.5 hrs) in C57BL/6J mouse liver to plasma at 30 mg/kg, po administered as single dose by LC/MS/MS analysis. To be noted: liver and plasma, read-out: Ratio AUC. Type of data set: ADME, organism-based.
A short description of data set [3]: AUC (0 to 1.5 hrs) in C57BL/6J mouse plasma at 30 mg/kg, po administered as single dose by LC/MS/MS analysis. Type of data set: ADME, organism-based. On the set-up: dose 30 mg/kg, time < 1.5 hr, route oral.
Data set [4] is described as follows: Ratio of AUC (0 to 1.5 hrs) in C57BL/6J mouse pancreas to plasma at 10 mg/kg, po administered as single dose by LC/MS/MS analysis. Type of data set: ADME, organism-based. To be noted: pancreas and plasma, read-out: Ratio AUC.
Data set [5] in a line: AUC (0 to 1.5 hrs) in C57BL/6J mouse liver at 10 mg/kg, po administered as single dose by LC/MS/MS analysis. Format: ADME, organism-based. Also on record: time < 1.5 hr, dose 10 mg/kg, route oral. To be noted: in vivo.
A short description of data set [6]: AUC (0 to 1.5 hrs) in C57BL/6J mouse pancreas at 30 mg/kg, po administered as single dose by LC/MS/MS analysis. Type of data set: ADME, organism-based. On the set-up: time < 1.5 hr, dose 30 mg/kg, route oral. To be noted: in vivo.
Data set [7] is described as follows: Ratio of AUC (0 to 1.5 hrs) in C57BL/6J mouse pancreas to plasma at 5 mg/kg, po administered as single dose by LC/MS/MS analysis. Format: ADME, organism-based. To be noted: pancreas and plasma, read-out: Ratio AUC.
Data set [8] can be described thus: AUC (0 to 1.5 hrs) in C57BL/6J mouse pancreas at 5 mg/kg, po administered as single dose by LC/MS/MS analysis. To be noted: in vivo. Format: ADME, organism-based. On the set-up: dose 5 mg/kg, time < 1.5 hr, route oral.
The nature of data set [9]: Ratio of AUC (0 to 1.5 hrs) in C57BL/6J mouse liver to plasma at 10 mg/kg, po administered as single dose by LC/MS/MS analysis. To be noted: liver and plasma, read-out: Ratio AUC. Type of data set: ADME, organism-based.
The nature of data set [10]: Ratio of AUC (0 to 1.5 hrs) in C57BL/6J mouse liver to pancreas at 10 mg/kg, po administered as single dose by LC/MS/MS analysis. Format: ADME, organism-based. To be noted: in vivo.
The nature of data set [11]: AUC (0 to 1.5 hrs) in C57BL/6J mouse liver at 30 mg/kg, po administered as single dose by LC/MS/MS analysis. Type of data set: ADME, organism-based. On the set-up: dose 30 mg/kg, time < 1.5 hr, route oral. To be noted: in vivo.
Data set [12] is described as follows: AUC (0 to 1.5 hrs) in C57BL/6J mouse plasma at 10 mg/kg, po administered as single dose by LC/MS/MS analysis. Format: ADME, organism-based. Also on record: time < 1.5 hr, dose 10 mg/kg, route oral.
Data set [13] is described as follows: Ratio of AUC (0 to 1.5 hrs) in C57BL/6J mouse liver to pancreas at 30 mg/kg, po administered as single dose by LC/MS/MS analysis. To be noted: in vivo. Type of data set: ADME, organism-based.
Data set [14] in a line: Ratio of AUC (0 to 1.5 hrs) in C57BL/6J mouse liver to plasma in C57BL/6J mouse at 5 mg/kg, po administered as single dose by LC/MS/MS analysis. Type of data set: ADME, organism-based. To be noted: liver and plasma, read-out: Ratio AUC.
Data set [15] in a line: AUC (0 to 1.5 hrs) in C57BL/6J mouse plasma at 5 mg/kg, po administered as single dose by LC/MS/MS analysis. Format: ADME, organism-based. On the set-up: time < 1.5 hr, dose 5 mg/kg, route oral.
Data set [16] has as its system Mus musculus. As to the kind of experiment: Antidiabetic activity in po dosed C57BL/6J mouse assessed as reduction in blood glucose level administered for 15 to 30 mins prior to glucose challenge measured up to 120 mins post dose by OGTT. Type of data set: functional, organism-based. Summed up:
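Fasted male C57BL/6J or ob/ob mice (8 weeks, n = 8/group) dosed orally in 0.5% methylcellulose 15 or 30 min before a 2 g/kg oral glucose load. Tail vein glucose measured by glucometer at −15 or −30, 0, 20, 40, 60, 90 and 120 min. Incremental glucose AUC0-120 min compared with vehicle. Mean ± SEM, Dunnett's test.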

Data set [17] in a line: Ratio of AUC (0 to 1.5 hrs) in C57BL/6J mouse pancreas to plasma at 30 mg/kg, po administered as single dose by LC/MS/MS analysis. Type of data set: ADME, organism-based. To be noted: pancreas and plasma, read-out: Ratio AUC.
Data set [18] has as its system Mus musculus. As to the kind of experiment: Antidiabetic activity in C57BL/6J mouse assessed as increase in insulin secretion at 30 mg/kg, po measured up to 60 mins by ELISA. Type of data set: functional, organism-based. In a few lines: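 Male C57BL/6J mice (8 weeks) fasted 2 h, then dosed orally at time 0 (n = 8/group). Tail vein insulin measured at 0, 30 and 60 min by ultra-sensitive mouse insulin ELISA. Mean ± SEM, Dunnett's test.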
For orientation: An ELISA detects its analyte on a solid surface through an enzyme-linked reagent.

In data set [19] the test system is Mus musculus. As to the kind of experiment: Toxicity in C57BL/6J mouse assessed as hypoglycemia at 30 mg/kg, po measured up to 300 mins by glucometric method. Format: organism-based. To be noted: in vivo, 5 h.
The nature of data set [20]: Ratio of AUC (0 to 1.5 hrs) in C57BL/6J mouse liver to pancreas at 5 mg/kg, po administered as single dose by LC/MS/MS analysis. Format: ADME, organism-based. To be noted: in vivo.
Data set [21] in a line: AUC (0 to 1.5 hrs) in C57BL/6J mouse liver at 5 mg/kg, po administered as single dose by LC/MS/MS analysis. To be noted: in vivo. Type of data set: ADME, organism-based. Also on record: dose 5 mg/kg, time < 1.5 hr, route oral.

`CS(=O)(=O)c1ccc([C@@H](C[C@H]2CCC(=O)C2)C(=O)Nc2cnccn2)cc1Cl` [PIRAGLIATIN]: the AUC in data set [1] is 1020 ng·h/g; in data set [5] it was 3230 ng·h/g; in [6], 5030 ng·h/g; in data set [8], 505 ng·h/g; in data set [11], 15700 ng·h/g; in data set [21] it was 1470 ng·h/g. The Kp amounted to 6.8 in [2]; 1.8 in data set [4]; 1.4 in data set [7]; 5.6 in [9]; 4.2 in [14]; 2.2 in data set [17]. Further, the AUC(0-t) at 1.5 h in data set [3] came to 2330 ng·h/mL; in [12] it was 574 ng·h/mL; in data set [15], 351 ng·h/mL. The “Ratio AUC” value in [10] is listed as 3.2; in [13], 3.1; in [20], 2.9. The Activity entry in the data set on Mus musculus [16] was “Dose-dependent effect”; with Mus musculus [19] it was “Toxic”. In addition, the outcome in the data set on Mus musculus [18] was Active.

For orientation: AUC(0-t) means the area under the concentration-time curve up to a stated or last time point. High values mean more exposure, low ones less exposure.
